Reference: ChEMBL document CHEMBL4665785 (J Med Chem, 2020)
Values belong to the molecule of their own block, whether it stands above or below them. The source made the active and inactive calls. The calls are words filed in the database; no cut-off is given here.

Tests used:
[1] = species: Homo sapiens; test: Selectivity ratio of inhibition of human liver Cathepsin L to inhibition of recombinant human Cathepsin S
[2] = target: Cathepsin B (Homo sapiens) (UniProt P07858); test: Inhibition of human liver Cathepsin B using Z-VVR-AMC as substrate at 10 uM preincubated for 15 mins followed by substrate addition and measured after 10 mins by fluorescence assay relative to control; conditions: time 25.0 min
[3] = target: T1, Cathepsin K (Homo sapiens) (UniProt P43235); test: Inhibition of recombinant human Cathepsin K expressed in baculovirus infected insect cells using Z-FR-AMC as substrate at 10 uM preincubated for 15 mins followed by substrate addition and measured after 10 mins by fluorescence assay relative to control; conditions: time 25.0 min
T1 sequence (whole entry): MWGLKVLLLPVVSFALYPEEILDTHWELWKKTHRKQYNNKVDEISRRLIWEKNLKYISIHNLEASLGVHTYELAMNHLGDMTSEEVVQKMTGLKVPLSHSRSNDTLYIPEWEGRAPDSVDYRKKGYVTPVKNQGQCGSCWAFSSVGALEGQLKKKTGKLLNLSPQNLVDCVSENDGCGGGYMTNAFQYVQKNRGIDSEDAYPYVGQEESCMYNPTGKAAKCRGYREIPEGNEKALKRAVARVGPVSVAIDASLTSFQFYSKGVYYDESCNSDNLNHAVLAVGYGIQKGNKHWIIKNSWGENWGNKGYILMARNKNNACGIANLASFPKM

[4] = species: Homo sapiens; test: Selectivity ratio of inhibition of human liver Cathepsin B to inhibition of recombinant human Cathepsin S
[5] = species: Homo sapiens; test: Selectivity ratio of inhibition of recombinant human Cathepsin K to inhibition of recombinant human Cathepsin S
[6] = target: Procathepsin L (Homo sapiens) (UniProt P07711); test: Inhibition of human liver Cathepsin L using Z-VVR-AMC as substrate at 10 uM preincubated for 15 mins followed by substrate addition and measured after 10 mins by fluorescence assay relative to control; conditions: time 25.0 min
[7] = target: T2, Cathepsin S (Homo sapiens, UniProt P25774); test: Inhibition of recombinant human Cathepsin S expressed in baculovirus infected insect cells using Z-VVR-AMC as substrate preincubated for 15 mins followed by substrate addition and measured after 10 mins by fluorescence assay
[8] = target: T1, Cathepsin K (Homo sapiens); test: Inhibition of recombinant human Cathepsin K expressed in baculovirus infected insect cells using Z-FR-AMC as substrate up to 100 uM preincubated for 15 mins followed by substrate addition and measured after 10 mins by fluorescence assay relative to control; conditions: time 25.0 min
[9] = Permeability across apical to basal side in human Caco-2 cells at 1 uM measured up to 120 min by LC-MS analysis; assay type: ADME, cell-based; conditions: time <= 120, dose 1 µM, read-out: permeability
[10] = target: T2, Cathepsin S; test: Inhibition of Cathepsin S in human Raji cells assessed as increase in Lip10 accumulation after 24 hrs by SDS-PAGE analysis; assay type: cell-based
Method in brief: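 Human Raji cells, an antigen-presenting B-lymphocyte line, used for the target-engagement read-out. Inhibition is scored as intracellular accumulation of the CatS substrate Lip10, the invariant-chain-derived propeptide.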

T2 sequence (P25774 whole entry): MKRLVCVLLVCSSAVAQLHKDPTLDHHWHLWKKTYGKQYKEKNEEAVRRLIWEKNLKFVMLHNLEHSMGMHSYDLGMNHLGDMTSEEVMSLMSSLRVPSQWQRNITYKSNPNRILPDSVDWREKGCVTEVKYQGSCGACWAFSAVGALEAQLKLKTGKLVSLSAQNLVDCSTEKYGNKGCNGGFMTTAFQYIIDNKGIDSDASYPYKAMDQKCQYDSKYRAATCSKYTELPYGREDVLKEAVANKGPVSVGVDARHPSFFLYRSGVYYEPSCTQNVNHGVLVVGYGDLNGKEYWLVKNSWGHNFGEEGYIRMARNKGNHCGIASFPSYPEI
Procathepsin L (Homo sapiens), sequence (P07711 114-333 limits assumed): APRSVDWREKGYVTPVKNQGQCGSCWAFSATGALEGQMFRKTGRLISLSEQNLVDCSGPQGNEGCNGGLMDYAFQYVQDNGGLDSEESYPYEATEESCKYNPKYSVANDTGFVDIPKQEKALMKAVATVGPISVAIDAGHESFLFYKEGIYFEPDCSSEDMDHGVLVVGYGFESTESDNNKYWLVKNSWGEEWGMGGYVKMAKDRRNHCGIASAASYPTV

- Selectivity ratio [1]: > 30000
- inhibition [2]: < 8%
- inhibition [3]: < 16%
- Selectivity ratio [4]: > 30000
- Selectivity ratio [5]: > 30000
- inhibition [6]: < 26%
- Ki [7]: 0.345 nM
SMILES: Cc1cc(CC(=O)N[C@@H](CS(=O)(=O)N2CCN(c3ccccn3)CC2)C(=O)NC2(C#N)CC2)on1

- inhibition [8]: inactive
- Ki [7]: 700 nM
SMILES: CNC(=O)CCS(=O)(=O)N1CCN(c2ccc3nncn3n2)CC1

- Papp A→B at 2 h, 1 µM [9]: 0.33 ×10⁻⁶ cm/s
- Ki [7]: 0.25 nM
SMILES: N#CC1(NC(=O)[C@H](CS(=O)(=O)N2CCN(c3ccccn3)CC2)Nc2cccnc2)CC1

- Ki [7]: 290 nM
SMILES: N#CC1(NC(=O)[C@@H](Cc2ccccc2)CS(=O)(=O)N2CCN(c3ccccn3)CC2)CC1

- Papp A→B at 2 h, 1 µM [9]: 0.4 ×10⁻⁶ cm/s
- EC50 [10]: 1100 nM
- Ki [7]: 0.2 nM
SMILES: N#CC1(NC(=O)[C@H](CS(=O)(=O)N2CCN(c3ccccn3)CC2)NC(=O)Cc2cccs2)CC1

- Ki [7]: ≤ 100 nM
SMILES: N#CC1(NC(=O)[C@H](CS(=O)(=O)C[C@H]2CCC(=O)N2)N[C@@H](c2ccc(F)cc2)C(F)(F)F)CC1

- Ki [7]: 800 nM
SMILES: N#CC1(NC(=O)CCS(=O)(=O)N2CCN(c3ccccn3)CC2)CC1
